Data published in ChEMBL document CHEMBL1152866, “Modulation of gene expression via disruption of NF-kappaB signaling by a bacterial small molecule” (Science, 2008).
The source made the active and inactive calls. The calls are words filed in the database; no cut-off is given here.

Experiments:
MEF [1] = assay: Inhibition of TNF-induced RelA expression in mouse MEF up to 120 mins by Western blot analysis; format: functional, cell-based
[2] = target: Transcription factor p65 (Mus musculus) (UniProt Q04207); assay: Inhibition of LPS-induced RelA phosphorylation in [32P]orthophosphate metabolically labelled mouse BMDM assessed as phosphorylated IkappaBbeta/RelA binding measured up to 120 mins in absence of IkappaBalpha by SDS-PAGE and autoradiography
MEF [3] = assay: Inhibition of LPS-induced RANTES mRNA expression in MEF after 90 mins by Northern blot analysis; format: functional, cell-based; details: Mus musculus
[4] = target: Transcription factor p65 (Mus musculus) (UniProt Q04207); assay: Inhibition of TNF-induced RelA phosphorylation in mouse MEF up to 120 mins by Western blot analysis
BMDM [5] = assay: Inhibition of LPS-induced c-jun mRNA expression in mouse BMDM up to 3 hrs by Northern blot analysis; format: functional, cell-based
[6] = target: T1, Inhibitor of nuclear factor kappa-B kinase subunit alpha (Mus musculus) (UniProt Q60680); assay: Inhibition of TNF-induced IkappaBalpha phosphorylation in mouse MEF up to 120 mins by Western blot analysis
T1 sequence (whole entry): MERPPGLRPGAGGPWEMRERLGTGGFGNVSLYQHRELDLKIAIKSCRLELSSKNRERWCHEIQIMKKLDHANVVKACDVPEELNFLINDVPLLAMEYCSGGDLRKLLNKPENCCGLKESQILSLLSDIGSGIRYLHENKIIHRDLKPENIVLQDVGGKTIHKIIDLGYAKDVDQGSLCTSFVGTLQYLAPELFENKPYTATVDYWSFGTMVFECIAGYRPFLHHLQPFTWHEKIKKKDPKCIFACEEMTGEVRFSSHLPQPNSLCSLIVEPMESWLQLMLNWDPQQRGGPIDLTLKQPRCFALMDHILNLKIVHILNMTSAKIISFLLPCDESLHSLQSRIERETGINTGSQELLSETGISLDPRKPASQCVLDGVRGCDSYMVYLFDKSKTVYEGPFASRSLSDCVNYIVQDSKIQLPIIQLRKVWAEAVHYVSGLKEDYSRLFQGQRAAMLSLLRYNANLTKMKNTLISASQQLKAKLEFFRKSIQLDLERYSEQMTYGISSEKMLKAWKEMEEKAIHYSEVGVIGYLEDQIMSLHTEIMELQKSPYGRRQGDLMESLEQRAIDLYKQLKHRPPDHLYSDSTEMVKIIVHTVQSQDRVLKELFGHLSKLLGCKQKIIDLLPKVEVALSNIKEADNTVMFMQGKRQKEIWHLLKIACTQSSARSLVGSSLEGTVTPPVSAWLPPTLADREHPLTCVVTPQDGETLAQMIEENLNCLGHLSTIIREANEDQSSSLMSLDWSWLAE

Mus musculus [7] = organism: Mus musculus; assay: Inhibition of IKK activity in LPS-induced mouse BMDM assessed as reduction in phosphorylation of RelA treated 2 hrs after LPS challenge measured up to 120 mins by immunoblot analysis
BMDM [8] = assay: Inhibition of LPS-induced TNF mRNA expression in mouse BMDM up to 3 hrs by Northern blot analysis; format: functional, cell-based
MEF [9] = assay: Effect on TNF-induced c-jun mRNA expression in MEF by Northern blot analysis; format: functional, cell-based; details: Mus musculus
Mus musculus [10] = organism: Mus musculus; assay: Suppression of LPS-induced TNF expression in C57BL/6 transgenic mouse bearing TNF-reporter after 2 hrs by luciferase reporter gene assay; format: functional, organism-based
In short: (§1)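 Animals received an injection of vehicle, LPS, C12, or LPS plus C12. Whole-animal bioluminescence was recorded 2 hours after injection as the read-out of reporter activity.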

Epithelial cell [11] = assay: Induction of apoptosis in TNF-stimulated human bronchial epithelial cells assessed as PARP cleavage after 2 hrs by Western blot analysis; format: functional, cell-based
In short: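 WI38 lung fibroblasts and bronchial epithelial cells were stimulated for 2 hours. The same Western blot was probed for PARP cleavage, total IκBα and phosphorylated IκBα.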

Macrophage [12] = assay: Inhibition of LPS-induced RANTES mRNA expression in mouse alveolar macrophages after 90 mins by Northern blot analysis; format: functional, cell-based
[13] = target: MAP kinase p38 (Homo sapiens) (UniProt O15264+Q15759+Q16539+P53778); assay: Inhibition of TNF-induced p38 phosphorylation in human bronchial epithelial cells up to 120 mins by Western blot analysis; format: cell-based; details: Epithelial cell
MEF [14] = assay: Inhibition of LPS-induced IkappaBalpha mRNA expression in MEF after 90 mins by Northern blot analysis; format: functional, cell-based; details: Mus musculus
Mus musculus [15] = organism: Mus musculus; assay: Suppression of LPS-induced TNF expression in C57BL/6 transgenic mouse bearing IkappaBalpha-reporter after 2 hrs by luciferase reporter gene assay; format: functional, organism-based; in short: as §1
Macrophage [16] = assay: Inhibition of LPS-induced IRF-1 mRNA expression in mouse alveolar macrophages after 90 mins by Northern blot analysis; format: functional, cell-based
BMDM [17] = assay: Inhibition of LPS-induced IL-12beta mRNA expression in mouse BMDM up to 3 hrs by Northern blot analysis; format: functional, cell-based
Epithelial cell [18] = assay: Inhibition of TNF-induced IkappaBbeta expression in human bronchial epithelial cells up to 120 mins by Western blot analysis; format: functional, cell-based
MEF [19] = assay: Inhibition of LPS-induced IP-10 mRNA expression in MEF after 90 mins by Northern blot analysis; format: functional, cell-based; details: Mus musculus
THP-1 = assay: Inhibition of LPS-induced IkappaBalpha expression in human THP1 cells measured up to 120 mins by Western blot analysis; format: functional, cell-based
[20] = target: T2, Inhibitor of nuclear factor kappa-B kinase subunit alpha (Homo sapiens) (UniProt O15111); assay: Inhibition of LPS-induced IkappaBalpha phosphorylation in human THP1 cells measured up to 120 mins by Western blot analysis; format: cell-based; details: THP-1
T2 sequence (whole entry): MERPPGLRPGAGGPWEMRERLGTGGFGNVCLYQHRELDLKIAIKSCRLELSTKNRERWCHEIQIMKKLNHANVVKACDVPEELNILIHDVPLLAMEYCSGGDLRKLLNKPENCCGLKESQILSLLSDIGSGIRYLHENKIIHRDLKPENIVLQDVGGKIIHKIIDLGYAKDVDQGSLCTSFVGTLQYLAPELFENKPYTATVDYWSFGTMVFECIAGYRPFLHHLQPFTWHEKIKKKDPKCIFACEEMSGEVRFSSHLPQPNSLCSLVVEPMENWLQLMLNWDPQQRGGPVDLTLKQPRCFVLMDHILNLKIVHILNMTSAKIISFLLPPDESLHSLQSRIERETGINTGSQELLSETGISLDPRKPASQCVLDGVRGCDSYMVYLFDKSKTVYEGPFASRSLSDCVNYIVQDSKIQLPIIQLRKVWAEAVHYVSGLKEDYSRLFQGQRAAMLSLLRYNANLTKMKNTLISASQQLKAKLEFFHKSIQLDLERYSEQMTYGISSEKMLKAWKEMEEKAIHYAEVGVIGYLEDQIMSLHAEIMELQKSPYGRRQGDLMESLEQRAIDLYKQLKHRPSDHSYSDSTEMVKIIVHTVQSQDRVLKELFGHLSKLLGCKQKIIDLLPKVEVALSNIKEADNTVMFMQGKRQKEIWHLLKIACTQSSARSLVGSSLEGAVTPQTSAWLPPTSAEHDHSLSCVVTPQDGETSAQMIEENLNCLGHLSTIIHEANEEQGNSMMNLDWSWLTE

Transcription factor p65 (Mus musculus), sequence (Q04207 whole entry): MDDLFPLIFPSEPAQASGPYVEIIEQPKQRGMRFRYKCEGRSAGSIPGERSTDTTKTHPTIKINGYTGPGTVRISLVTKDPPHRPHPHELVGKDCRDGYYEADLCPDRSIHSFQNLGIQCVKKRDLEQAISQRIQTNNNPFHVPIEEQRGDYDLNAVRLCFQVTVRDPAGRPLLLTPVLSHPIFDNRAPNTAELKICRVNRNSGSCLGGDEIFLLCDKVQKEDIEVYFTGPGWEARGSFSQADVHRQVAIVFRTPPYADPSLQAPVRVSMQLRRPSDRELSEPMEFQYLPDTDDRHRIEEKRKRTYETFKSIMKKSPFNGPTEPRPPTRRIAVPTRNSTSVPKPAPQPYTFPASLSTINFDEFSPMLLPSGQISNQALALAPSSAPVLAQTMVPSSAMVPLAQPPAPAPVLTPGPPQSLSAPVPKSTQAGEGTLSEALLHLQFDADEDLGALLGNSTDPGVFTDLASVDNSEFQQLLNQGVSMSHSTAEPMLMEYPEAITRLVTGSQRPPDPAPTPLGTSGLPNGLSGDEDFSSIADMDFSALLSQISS

Activity [2]: Active | Activity [4]: Active | Activity [6]: Active | Activity (Mus musculus [7]): Active | Activity (Mus musculus [10]): Active | Activity [13]: Active | Activity (Mus musculus [15]): Active | Activity [20]: Active
SMILES: CCCCCCCCCC(=O)CC(=O)N[C@H]1CCOC1=O
Activity (MEF [1]): Active | Activity (MEF [3]): Dose-dependent effect | Activity (BMDM [5]): Dose-dependent effect | Activity (BMDM [8]): Dose-dependent effect | Activity (MEF [9]): Active | Activity (Epithelial cell [11]): Active | Activity (Macrophage [12]): Dose-dependent effect | Activity (MEF [14]): Dose-dependent effect | Activity (Macrophage [16]): Dose-dependent effect | Activity (BMDM [17]): Dose-dependent effect | Activity (Epithelial cell [18]): Active | Activity (MEF [19]): Dose-dependent effect | Activity (THP-1): Active
